Assay outcomes (PubChem BioAssay)
In the library only some 4.3% were active in any assay of this set; here they are far more common.
GalR3 antagonist = human GalR3 antagonism; O60755; HEK293 GalR3-CNG cAMP membrane potential fluorescence; galR3 body fused to GalR1 C-terminus; inhibition, % at 3 µM; actives 0.44% (n = 360,000); AID 651719;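 active = inhibition above the screen-wide average plus 3 SD, cut at about 13% in these data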;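 note: forskolin and galanin both at EC90 stimulate the cells; cAMP rise reported by CNG channel membrane potential dye signal; 0% = forskolin plus galanin with DMSO and 100% = forskolin alone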
Target sequence (O60755 1-299 limits assumed): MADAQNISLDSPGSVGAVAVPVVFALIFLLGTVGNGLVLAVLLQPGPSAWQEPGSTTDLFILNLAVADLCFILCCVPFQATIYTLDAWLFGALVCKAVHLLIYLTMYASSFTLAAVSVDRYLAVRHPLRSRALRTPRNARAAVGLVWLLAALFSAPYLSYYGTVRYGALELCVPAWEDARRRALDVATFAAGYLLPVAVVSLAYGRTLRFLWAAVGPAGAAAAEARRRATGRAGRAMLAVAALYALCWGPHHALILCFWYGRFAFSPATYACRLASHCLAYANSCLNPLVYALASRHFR
TAAR1 antagonist = human TAAR1 antagonism; AID 624466; actives 1.5% (n = 360,000); inhibition, % at 3 µM; CHO RD-HGA16 TAAR1, Fluo-8 calcium fluorescence, antagonist;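 active = inhibition above a per-plate cutoff, the mean inhibition of test compounds on that plate plus 3 SD, cut at about 49% in these data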;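 note: 0% = DMSO plus EC80 beta-PEA response and 100% = DMSO alone without agonist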
Target sequence (Q96RJ0 whole entry, looked up): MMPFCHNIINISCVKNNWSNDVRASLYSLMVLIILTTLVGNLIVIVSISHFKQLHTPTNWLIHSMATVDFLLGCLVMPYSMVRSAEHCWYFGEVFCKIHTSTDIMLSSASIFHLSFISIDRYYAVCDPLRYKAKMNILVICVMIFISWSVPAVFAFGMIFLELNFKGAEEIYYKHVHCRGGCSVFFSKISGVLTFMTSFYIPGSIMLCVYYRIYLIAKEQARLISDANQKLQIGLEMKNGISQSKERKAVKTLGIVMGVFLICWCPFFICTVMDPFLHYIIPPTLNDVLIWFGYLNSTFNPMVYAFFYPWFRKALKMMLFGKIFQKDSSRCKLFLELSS
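System: CHO RD-HGA16 cells bearing hTAAR1. Reagent: EC80 β-phenethylamine stimulus. Schedule: seeding 17-24 h prior, 75-min 37 °C, 30-min RT dye loading. Signal: Fluo-8 intracellular calcium dye fluorescence, real-time kinetic reads. Read-out: % inhibition from peak post-agonist over basal fluorescence ratio. Benchmarks: vehicle wells and EC80 agonist wells. Replicates: n of 1.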
TAAR1 ag = agonists of human TAAR1; Q96RJ0; CHO RD-HGA16 TAAR1, Fluo-8 calcium fluorescence; vehicle wells 0%, saturating PEA agonist 100%; activation, % at 3 µM; actives 0.99% (n = 360,000);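 active = activation above the mean activation of all test compounds in the run plus 3 SD, cut at about 38% in these data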
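Benchmarks: low control DMSO, high control PEA (EC100); System: CHO RD-HGA16 cells carrying human TAAR1 plus Gα16; Detection: Fluo-8 fluorescence, 5 s baseline then 140 s kinetic read; Schedule: 17-24 h plating, Fluo-8 75 min 37 °C, 30 min RT; Read-out basis: % activation from peak over basal fluorescence ratio, DMSO-to-PEA scaled.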
OX1R antag-1 = OX1R (human) antagonism; AID 485270; OX1R-expressing cells, FRET antagonist read-out; O43613; actives 1.8% (n = 330,000); inhibition, % at 6.6 µM; in the data active = inhibition mostly above about 38%, no sharp cut-off; inactive = mostly below about 40%;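 note: 0% = agonist challenge alone and 100% = reference antagonist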
OX1R antag-2 = blocks the human orexin 1 receptor; CHO/OX1R cells, Fluo-8 calcium fluorescence, orexin A; inhibition, % at 5 µM; O43613; actives 0.43% (n = 330,000);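 active = inhibition above its plate's threshold, mean inhibition of all tested compounds on the plate plus 3 SD, cut at about 37% in these data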;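 note: 0% = orexin A challenge wells and 100% = SB-334867-A antagonist wells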
CHO parental Ca = counter-screen: ATP calcium response change in parental CHO cells. inhibition, % at 5.6 µM. parental CHO-K1, ATP-induced calcium, Fluo-8 fluorescence. AID 463079. actives 0.63% (n = 330,000);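 active = inhibition above that plate's mean sample inhibition plus 3 SD, cut at about 26% in these data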;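 note: 0% = ATP-challenged DMSO wells and 100% = DMSO wells without ATP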
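Material: parental CHO cells / Compound: single nominal dose of 5.6 µM per compound / Signal: Fluo-8 fluorescence / Replicates: singlicate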
* = called active by the depositor; · = not tested or not shown.

SMILES	GalR3 antagonist	TAAR1 antagonist	TAAR1 ag	OX1R antag-1	OX1R antag-2	CHO parental Ca
CN1Cc2sc(NC(=S)NC(=O)c3ccccc3)c(C#N)c2CC1(C)C	2	10	13	25	40*	34*
O=C1NC[C@H](CCCCN2C[C@H](Cc3ccc(O)cc3)N(CCc3ccc(O)cc3)C(=O)C2=O)N(Cc2ccccc2)C1=O	-6	-13	43*	·	·	·
CC(=O)N1CCN(c2ccc(N3CCN(C(C)=O)[C@@H](C)C3)c(C)c2)[C@H](C)C1	-5	-15	5	·	·	·
CC(OC(=O)[C@@H](NS(=O)(=O)c1ccccc1)C(C)C)C(=O)c1c(N)n(C)c(=O)n(C)c1=O (stereo partly drawn)	-7	-18	0	·	·	·
O=C(Nc1ncc(Cc2ccc(SC(F)F)cc2)s1)c1ccc(OC(F)F)cc1	10	-1	46*	29	61*	23
O=C(C[C@H]1C/C=C\C[C@@H](Cc2ccc(F)cc2)C(=O)O[C@@H](c2ccccc2)CNC1=O)NCCO	-8	22	3	19	1	5
Cc1cc(C)nc(SCC(=O)NNS(=O)(=O)c2ccc(C#N)cc2)n1	-1	-21	1	·	·	·
COc1ccc(OC)c(/C=N/NC(=O)c2ccc3nc[nH]c3c2)c1	1	-12	1	-2	4	-5
CC(=O)N1CCN(C(=O)c2ccc(NS(=O)(=O)c3ccc4c(c3)OCCO4)cc2)CC1	-4	-21	3	23	-16	8
S=c1[nH]nc(-c2cc(-c3ccsc3)n[nH]2)n1-c1cccc2ccccc12	4	-12	11	5	-13	-6
Cc1cc2cc(OCC(=O)O)ccc2n1C	-5	8	19	59*	-7	-2
O=C(Nc1ncccn1)c1ccc([N+](=O)[O-])cc1	-1	-15	4	58*	-12	-10
COc1ccc(-c2nnn3c2C2c4cc(-c5cccc(F)c5)ccc4CCN2C(=O)C3)cc1 (stereo not drawn)	-6	-27	9	·	·	·
Cc1ccccc1C1c2[nH]c3ccccc3c2C[C@H]2C(=O)N(c3ccccc3C(=O)NCCN3CCOCC3)C(=O)N12 (stereo partly drawn)	-6	50*	9	11	-23	-16
CC1(C)Cc2c(sc(NC(=O)COc3cccc4ccccc34)c2C#N)C(C)(C)N1	-3	-3	13	9	26	82*
O=C(Nc1nccs1)c1ccc([N+](=O)[O-])cc1	-7	6	3	42*	-11	-8
COc1ccc(CCC(=O)Nc2ccc3c(c2)OCCO3)cc1	-3	-2	6	14	18	35*
N#CC1=C(N)C2=C(N3CCCCC3)CCCC2C1(C#N)C#N (stereo not drawn)	·	·	·	20	-18	10
Cc1ccc(NS(=O)(=O)c2cc([N+](=O)[O-])ccc2N/N=C/c2sc(N3CCOCC3)nc2-c2ccccc2)c(C)c1	-2	1	0	9	1	-1
Oc1ccccc1C=NN=Cc1ccccc1Cl	-3	-28	5	·	·	·
O=C(Nc1ccc(F)c(Cl)c1)C1CCCC1	0	-13	0	0	-3	-18
COc1cccc(-c2ccc(SCC(=O)NC3CCCCC3)nn2)c1	2	-12	0	15	-21	-7
CCN(CC)c1ccc(-n2cc3c(=O)n(C)c(=O)n(C)c3c2)cc1	-4	-8	6	74*	12	-15
C=CC[C@@H](CC(=O)N(CCO)Cc1ccccc1)C(=O)N[C@H](COC(=O)[C@@H](CC=C)Cc1ccc(F)cc1)C(C)(C)C	-5	19	7	9	-25	-9
C[C@]12Cc3ccccc3C1CC1=N[C@@H](c3ccc(C(F)(F)F)cc3)O[C@@]13C[C@@H]2C(=O)N3C1CCN(Cc2ccccc2)CC1 (stereo partly drawn)	-7	-42	4	·	·	·
SMILES	GalR3 antagonist	TAAR1 antagonist	TAAR1 ag	OX1R antag-1	OX1R antag-2	CHO parental Ca
O=C(CNC(=O)c1ccccc1F)NCC(c1cccs1)N1CCOCC1 (stereo not drawn)	-4	-2	1	0	-14	-6
CCCCn1c(=NC(=O)c2cccnc2)c(C(=O)OCC)cc2c(=O)n3ccccc3nc21	-5	26	16	·	·	·
O=Nc1c(O)n(Cc2cccc(Cl)c2)c2ccccc12	1	-2	10	19	6	61*
O=C(c1ccccc1)c1cccc[n+]1[O-]	-3	-16	2	-6	6	0
Cc1ccc(C(=O)OCC(=O)N(C)c2c(N)n(Cc3ccccc3)c(=O)[nH]c2=O)s1	1	10	4	6	-4	-5
CCCC(=O)N1CCCC1(C)C(=O)NCc1ccc(SC)cc1 (stereo not drawn)	-3	0	-1	·	·	·
Cc1onc(-c2ccccc2)c1C(=O)NC1CCC(C)CC1 (stereo not drawn)	1	-20	1	1	-19	-21
Cc1ccc(-c2noc(CN(C(=O)Cc3ccccc3)C(C)C)n2)cc1	-6	3	5	52*	-6	-11
O=[N+]([O-])c1ccc(S(=O)(=O)c2cccc(C(F)(F)F)c2)nc1	·	·	·	40	31	41*
COc1ccc(CNn2c(-c3cccs3)nc3ccccc3c2=O)cc1OC	-4	51*	13	32	-27	-14
Cc1cccc(C)c1NC(=O)c1sccc1SCc1cccc(C(F)(F)F)c1	·	·	·	31	37*	53*
CCc1cccc(NS(=O)(=O)c2ccc3c(c2)NC(=O)C(C)S3)c1 (stereo not drawn)	-10	11	30	25	21	53*
Cc1cccc(-n2nc3c(c2NC(=O)C2CC2)CS(=O)(=O)C3)c1C	0	-7	0	-4	13	12
CCn1c(Cc2ccc(OC)cc2)nnc1SCC(=O)N1CCN(c2ccccc2)CC1	-6	10	1	47*	-31	-16
COc1ccc(C(=S)Nc2ccc(C)cc2)cc1	2	10	0	23	5	73*
O=C(O)C1CSCN1S(=O)(=O)c1cccc2nsnc12 (stereo not drawn)	-6	20	4	41*	-6	1
CC1=NN(c2ccccc2)C(=O)/C1=C\N1CC(C)OC(C)C1 (stereo not drawn)	-7	70*	98*	2	-6	-7
CCCC(C)(C)C(=O)N1CCC1(C)C(=O)Nc1ccc2c(c1)OCCO2 (stereo not drawn)	-2	-21	-2	·	·	·
O=C1N[C@H](Cc2ccccc2)COC(=O)[C@@H](Cc2ccc(F)cc2)CC/C=C/C[C@H]1CC(=O)N(CCO)Cc1ccccc1	-2	45	18	4	-7	-19
